Legend:
HT-22 = assay: Cytotoxicity against mouse HT-22 cells assessed as reduction in cell viability incubated for 18 hrs by MTT assay; type: toxicity, cell-based; conditions: ht-22, 18 h
[1] = biological target: Amyloid-beta precursor protein (Homo sapiens) (UniProt P05067); assay: Inhibition of Amyloid beta (1 to 42 ) (unknown origin) aggregation assessed as fibrilization amyloid beta by measuring beta sheets at 1 to 50 uM incubated for 3 days by Thioflavin T based fluorescence assay; conditions: dose 1-50 µM, time 3.0 day
Sequence of Amyloid-beta precursor protein (Homo sapiens) (P05067 whole entry): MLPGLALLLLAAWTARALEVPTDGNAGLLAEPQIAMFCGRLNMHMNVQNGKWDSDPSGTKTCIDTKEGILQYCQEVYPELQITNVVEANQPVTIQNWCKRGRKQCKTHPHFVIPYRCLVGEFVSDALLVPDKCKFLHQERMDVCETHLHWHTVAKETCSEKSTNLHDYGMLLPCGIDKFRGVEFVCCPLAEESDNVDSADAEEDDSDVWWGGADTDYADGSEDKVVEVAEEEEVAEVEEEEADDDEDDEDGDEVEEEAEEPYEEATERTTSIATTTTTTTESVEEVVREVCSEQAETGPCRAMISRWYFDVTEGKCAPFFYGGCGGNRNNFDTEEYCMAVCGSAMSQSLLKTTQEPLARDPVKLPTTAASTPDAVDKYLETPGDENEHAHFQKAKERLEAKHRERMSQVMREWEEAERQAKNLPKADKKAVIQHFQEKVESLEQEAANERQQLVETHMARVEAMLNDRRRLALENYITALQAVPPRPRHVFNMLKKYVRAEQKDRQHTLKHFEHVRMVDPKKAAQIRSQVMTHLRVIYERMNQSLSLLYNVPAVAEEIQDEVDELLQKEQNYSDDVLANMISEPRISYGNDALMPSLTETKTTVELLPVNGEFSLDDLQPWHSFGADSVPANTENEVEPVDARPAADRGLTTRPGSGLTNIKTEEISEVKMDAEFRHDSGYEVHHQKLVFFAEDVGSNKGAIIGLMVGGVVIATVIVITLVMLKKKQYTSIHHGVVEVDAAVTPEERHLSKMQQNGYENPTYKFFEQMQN

[2] = biological target: Amyloid-beta precursor protein (Homo sapiens) (UniProt P05067); assay: Inhibition of Amyloid beta (1 to 42 ) (unknown origin) disaggregation assessed as reduction in mature fibril at 50 uM preincubated with amyloid beta followed by compound addition and measured after 3 days by Thioflavin T based fluorescence assay; conditions: time 3.0 day
[3] = biological target: Amyloid-beta precursor protein (Homo sapiens) (UniProt P05067); assay: Inhibition of Amyloid beta (1 to 42 ) (unknown origin) aggregation at 0.5 to 50 uM incubated for 3 days followed by incandescent lamp irradiation by photo-induced cross-linking of unmodified proteins method; conditions: dose 0.5-50 µM, time 3.0 day
Method in brief: (§1)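 Cross-linked Aβ products resolved on gels, imaged by fluorescence scanning and by silver staining. Band area quantified by densitometry and normalized to the 3-day aggregates, set as 100%.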

[4] = biological target: Amyloid-beta precursor protein (Homo sapiens) (UniProt P05067); assay: Inhibition of Amyloid beta (1 to 42 ) (unknown origin) disaggregation assessed as reduction in aggregation by measuring monomer band intensity at 0.5 to 50 uM incubated for 3 days followed by incandescent lamp irradiation by photo-induced cross-linking of unmodified proteins method; conditions: dose 0.5-50 µM, time 3.0 day; method in brief: as §1

Row | Compound | Activity (HT-22) | other results
1 | Brc1ccc(C2Nc3ccccc3-c3cc4ccccn4c32)cc1 (stereo unspecified) | Toxic | 
2 | COc1cccc(-c2nc3ccccc3c3cc4c(C)cccn4c23)c1 | Toxic | 
3 | COC(=O)c1c2c3ccccc3nc(-c3ccc[nH]3)c2n2ccccc12 | Toxic | 
4 | COc1ccc(-c2nc3ccccc3c3cc4ccccn4c23)cc1 | Toxic | 
5 | Brc1ccc(-c2nc3ccccc3c3cc4ccccn4c23)cc1 | Toxic | 
6 | Cc1cccn2c1cc1c3ccccc3nc(-c3cc4ccccc4[nH]3)c12 | Toxic | inhibition [1]: > 30%; inhibition [2]: 40%
7 | Cc1cccn2c1cc1c3ccccc3nc(-c3cccc4ccccc34)c12 | Toxic | 
8 | COc1ccc(-c2nc3ccccc3c3c(I)c4ccccn4c23)cc1 | Toxic | 
9 | COc1ccc(-c2nc3ccccc3c3cc4ccc(-c5cc(OC)cc(OC)c5)cn4c23)cc1 | Toxic | 
10 | Cc1ccc(-c2nc3ccccc3c3cc4c(C)cccn4c23)cc1 | Toxic | 
11 | COc1ccc(-c2nc3ccccc3c3cc4ccccn4c23)cc1OC | Toxic | 
12 | Cc1cccn2c1cc1c3ccccc3nc(-c3ccco3)c12 | Toxic | 
13 | c1ccc2cc(-c3nc4ccccc4c4cc5ccccn5c34)ccc2c1 | Toxic | 
14 | Cc1cccn2c1cc1c3ccccc3nc(-c3cc4ccccc4o3)c12 | Toxic | 
15 | COc1ccc(-c2nc3ccccc3c3cc4ccc(Br)cn4c23)cc1OC | Toxic | inhibition [1]: > 30%; inhibition [2]: 40%; inhibition [3]: 20%
16 | c1ccc(-c2nc3ccccc3c3cc4ccccn4c23)nc1 | Toxic | 

Row | Compound | Activity (HT-22) | other results
17 | Cc1cccn2c1cc1c3ccccc3nc(-c3cccc(F)c3)c12 | Toxic | 
18 | COc1ccc(-c2nc3ccccc3c3cc4c(C)cccn4c23)cc1OC | Toxic | inhibition [1]: > 30%; inhibition [2]: 40%; inhibition [3]: 20%
19 | CN(C)c1ccc(-c2nc3ccccc3c3cc4ccccn4c23)cc1 | Toxic | inhibition [1]: > 30%; inhibition [2]: > 60%; inhibition [3]: 20%; inhibition [4]: 10%
20 | COc1cc(OC)cc(-c2ccc3cc4c5ccccc5nc(-c5cccc6ccccc56)c4n3c2)c1 | Toxic | inhibition [1]: > 30%
21 | Brc1ccc2cc3c4ccccc4nc(-c4ccco4)c3n2c1 | Toxic | inhibition [1]: > 30%
22 | CCOC(=O)c1c2c3ccccc3nc(-c3ccc(OC)c(OC)c3)c2n2ccccc12 | Toxic | 
23 | Cc1ccc2cc3c4ccccc4nc(-c4cccc5ccccc45)c3n2c1 | Toxic | 
24 | Clc1ccc(-c2nc3ccccc3c3cc4ccccn4c23)cc1 | Toxic | 
25 | c1ccc2c(-c3nc4ccccc4c4cc5ccccn5c34)cccc2c1 | Toxic | 
26 | Clc1ccc(-c2nc3ccccc3c3cc4ccccn4c23)s1 | Toxic | 
27 | COc1cc(OC)cc(-c2nc3ccccc3c3cc4ccccn4c23)c1 | Toxic | 
28 | c1ccc(-c2nc3ccccc3c3cc4ccccn4c23)cc1 | Toxic | 
29 | COc1cc(OC)cc(-c2nc3ccccc3c3cc4c(C)cccn4c23)c1 | Toxic | 
30 | c1csc(-c2nc3ccccc3c3cc4ccccn4c23)c1 | Toxic | 
31 | COc1cccc(-c2nc3ccccc3c3cc4ccccn4c23)c1 | Toxic | 
32 | COc1ccc(-c2nc3ccccc3c3c(-c4ccc(F)cc4)c4ccccn4c23)cc1 | Toxic | 

Reference: ChEMBL document CHEMBL5107936, “Anti-amyloidogenic indolizino[3,2-c]quinolines as imaging probes differentiating dense-core, diffuse, and coronal plaques of amyloid-β” (RSC Med Chem, 2021)
